The values that follow come from ChEMBL document CHEMBL2146410, “Novel N-Substituted Benzimidazolones as Potent, Selective, CNS-Penetrant, and Orally Active M1 mAChR Agonists” (ACS Med Chem Lett, 2010).

Activity calls are given as the source filed them. The rule behind the calls is not given here.

The target of one data set is D(3) dopamine receptor (Homo sapiens, UniProt P35462). Kind of data set: Binding affinity to dopamine D3 receptor.
The target of data set [1] is T1, Muscarinic acetylcholine receptor M4 (Homo sapiens, UniProt P08173).
T1 sequence (P08173 whole entry): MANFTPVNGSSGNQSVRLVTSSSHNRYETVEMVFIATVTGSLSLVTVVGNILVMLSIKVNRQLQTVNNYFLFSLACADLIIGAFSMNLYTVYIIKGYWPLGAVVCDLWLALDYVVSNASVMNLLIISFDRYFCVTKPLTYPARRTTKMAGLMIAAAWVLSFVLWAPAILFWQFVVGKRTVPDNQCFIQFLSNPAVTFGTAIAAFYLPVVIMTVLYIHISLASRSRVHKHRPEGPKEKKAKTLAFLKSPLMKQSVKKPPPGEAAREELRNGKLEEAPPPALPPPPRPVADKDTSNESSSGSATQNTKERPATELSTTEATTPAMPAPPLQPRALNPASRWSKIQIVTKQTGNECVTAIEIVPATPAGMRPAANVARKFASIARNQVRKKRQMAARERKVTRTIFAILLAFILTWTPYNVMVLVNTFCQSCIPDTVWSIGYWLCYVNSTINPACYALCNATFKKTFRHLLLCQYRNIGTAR
Put plainly: Agonist activity at human muscarinic M4 receptor expressed in CHO cells coexpressing Galpha16 subunit assessed as intracellular calcium mobilization after 10 to 15 mins by FLIPR assay. Type of data set: functional, cell-based. For orientation: A change in cytosolic calcium serves as a functional read-out for many receptors and channels.

Data set [2] concerns the target Voltage-gated inwardly rectifying potassium channel KCNH2 (Homo sapiens, UniProt Q12809). Kind of data set: Binding affinity to human ERG.
The target in data set [3] is T2, Muscarinic acetylcholine receptor M1 (Homo sapiens) (UniProt P11229).
T2 sequence (whole entry): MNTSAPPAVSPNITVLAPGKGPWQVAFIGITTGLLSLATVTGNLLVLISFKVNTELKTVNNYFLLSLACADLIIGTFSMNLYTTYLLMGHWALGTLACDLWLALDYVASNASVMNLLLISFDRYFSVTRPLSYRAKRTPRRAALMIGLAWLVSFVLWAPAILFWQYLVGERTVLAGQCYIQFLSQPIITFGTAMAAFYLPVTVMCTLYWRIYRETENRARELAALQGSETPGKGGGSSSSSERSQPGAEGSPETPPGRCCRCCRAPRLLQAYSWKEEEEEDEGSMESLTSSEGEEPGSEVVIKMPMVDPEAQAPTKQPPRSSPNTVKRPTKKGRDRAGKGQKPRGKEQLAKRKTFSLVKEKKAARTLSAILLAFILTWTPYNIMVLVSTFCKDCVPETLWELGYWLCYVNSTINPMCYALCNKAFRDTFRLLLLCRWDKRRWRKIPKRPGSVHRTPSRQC
Kind of data set: Intrinsic activity at human muscarinic M1 receptor expressed in CHO cells assessed as intracellular calcium mobilization after 10 to 15 mins by FLIPR assay. It is filed as functional, cell-based. The procedure, abridged: (§1)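 Human M1 mAChR stably expressed in CHO cells; agonist-induced intracellular Ca2+ mobilization read by fluorometric imaging plate reader (FLIPR).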

The target in data set [4] is T3, 5-hydroxytryptamine receptor 1A (Homo sapiens, UniProt P08908).
T3 sequence (P08908 whole entry): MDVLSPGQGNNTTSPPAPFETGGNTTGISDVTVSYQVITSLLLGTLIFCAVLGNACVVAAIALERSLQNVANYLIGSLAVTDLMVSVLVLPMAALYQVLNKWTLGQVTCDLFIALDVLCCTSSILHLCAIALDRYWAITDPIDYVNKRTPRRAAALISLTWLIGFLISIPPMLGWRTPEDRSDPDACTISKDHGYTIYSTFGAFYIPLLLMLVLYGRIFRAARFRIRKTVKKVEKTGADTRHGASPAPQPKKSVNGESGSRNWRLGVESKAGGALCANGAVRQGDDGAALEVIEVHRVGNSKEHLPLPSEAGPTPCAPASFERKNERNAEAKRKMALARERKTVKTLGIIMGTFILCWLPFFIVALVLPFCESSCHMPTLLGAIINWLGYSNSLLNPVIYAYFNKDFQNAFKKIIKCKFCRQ
Put plainly: Activity at 5HT1A receptor.

The target of data set [5] is T4, Muscarinic acetylcholine receptor M2 (Homo sapiens, UniProt P08172).
T4 sequence (P08172 whole entry): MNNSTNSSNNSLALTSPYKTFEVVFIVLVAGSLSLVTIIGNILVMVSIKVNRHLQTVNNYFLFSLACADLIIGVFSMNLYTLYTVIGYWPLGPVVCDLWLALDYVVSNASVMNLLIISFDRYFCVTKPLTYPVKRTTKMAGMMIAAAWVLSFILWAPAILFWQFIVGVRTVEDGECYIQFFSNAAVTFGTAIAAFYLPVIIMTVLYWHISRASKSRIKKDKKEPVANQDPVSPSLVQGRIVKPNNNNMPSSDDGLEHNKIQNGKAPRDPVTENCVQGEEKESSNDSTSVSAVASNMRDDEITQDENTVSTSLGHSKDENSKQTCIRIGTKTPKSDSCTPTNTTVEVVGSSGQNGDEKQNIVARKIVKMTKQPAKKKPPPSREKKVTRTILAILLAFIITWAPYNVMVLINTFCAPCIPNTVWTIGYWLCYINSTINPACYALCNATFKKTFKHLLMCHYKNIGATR
Kind of data set: Agonist activity at human muscarinic M2 receptor expressed in CHO cells coexpressing Galpha16 subunit assessed as intracellular calcium mobilization after 10 to 15 mins by FLIPR assay. Type of data set: functional, cell-based.

Data set [6] has as its target T5, Muscarinic acetylcholine receptor M1 (Homo sapiens, UniProt P11229).
T5 sequence (P11229 whole entry): T2 sequence (whole entry)
Kind of data set: Agonist activity at human muscarinic M1 receptor expressed in CHO cells assessed as intracellular calcium mobilization after 10 to 15 mins by FLIPR assay. Type of data set: functional, cell-based. In outline: as §1

Data set [7] concerns the target T6, Muscarinic acetylcholine receptor M3 (Homo sapiens, UniProt P20309). Put plainly: Agonist activity at human muscarinic M3 receptor expressed in CHO cells assessed as intracellular calcium mobilization after 10 to 15 mins by FLIPR assay. It is filed as functional, cell-based.
Target sequence in this assay (P20309 whole entry): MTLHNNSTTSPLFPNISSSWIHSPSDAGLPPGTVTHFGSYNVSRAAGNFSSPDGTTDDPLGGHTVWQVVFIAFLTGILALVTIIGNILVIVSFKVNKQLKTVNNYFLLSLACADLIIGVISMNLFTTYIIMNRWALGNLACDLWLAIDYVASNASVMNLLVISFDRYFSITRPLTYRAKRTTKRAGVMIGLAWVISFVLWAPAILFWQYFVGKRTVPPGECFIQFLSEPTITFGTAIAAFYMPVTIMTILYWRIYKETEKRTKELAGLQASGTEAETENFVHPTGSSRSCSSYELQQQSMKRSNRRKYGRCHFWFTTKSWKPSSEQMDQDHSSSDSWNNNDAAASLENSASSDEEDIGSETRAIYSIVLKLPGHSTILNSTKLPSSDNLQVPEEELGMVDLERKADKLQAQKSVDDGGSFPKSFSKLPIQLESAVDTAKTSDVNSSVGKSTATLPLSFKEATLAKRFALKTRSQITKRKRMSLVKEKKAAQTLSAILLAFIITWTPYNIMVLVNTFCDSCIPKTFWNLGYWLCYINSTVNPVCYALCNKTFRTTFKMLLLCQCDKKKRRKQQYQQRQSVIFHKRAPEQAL
Data set [8] concerns the target 5-hydroxytryptamine receptor 2A (Homo sapiens, UniProt P28223). Kind of data set: Binding affinity to 5HT2A receptor.
Another data set deals with D(2) dopamine receptor (Homo sapiens, UniProt P14416). Kind of data set: Binding affinity to dopamine D2 receptor.
D(2) dopamine receptor, sequence (P14416 whole entry): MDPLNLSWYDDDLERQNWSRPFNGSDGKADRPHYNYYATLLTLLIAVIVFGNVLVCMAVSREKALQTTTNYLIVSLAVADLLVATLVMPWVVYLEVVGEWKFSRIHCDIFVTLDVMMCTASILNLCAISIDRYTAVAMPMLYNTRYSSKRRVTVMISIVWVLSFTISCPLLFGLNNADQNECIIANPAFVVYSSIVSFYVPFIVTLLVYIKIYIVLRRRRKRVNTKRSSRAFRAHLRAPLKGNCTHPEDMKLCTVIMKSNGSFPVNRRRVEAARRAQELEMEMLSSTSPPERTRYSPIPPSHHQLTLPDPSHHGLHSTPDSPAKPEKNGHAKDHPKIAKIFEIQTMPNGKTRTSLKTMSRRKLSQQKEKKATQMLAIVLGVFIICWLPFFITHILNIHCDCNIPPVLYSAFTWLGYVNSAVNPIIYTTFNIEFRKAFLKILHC
The subject of data set [9] is Rattus norvegicus. Kind of data set: Increase in neuronal firing rate in Sprague-Dawley rat hippocampal CA1 region at 1 mg/kg, iv. It is filed as functional. The procedure, abridged:
(§2)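 Rat hippocampal CA1 neuronal cell firing rate recorded after iv dosing at 0.3 or 1 mg/kg. Where used, scopolamine was given at 3 mg/kg ip […] before the iv dose. Statistics by repeated measures ANOVA.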

For data set [10], the target named is T7, Muscarinic acetylcholine receptor M2 (Homo sapiens) (UniProt P08172).
T7 sequence (whole entry): T4 sequence (P08172 whole entry)
Kind of data set: Intrinsic activity at human muscarinic M2 receptor expressed in CHO cells coexpressing Galpha16 subunit assessed as intracellular calcium mobilization after 10 to 15 mins by FLIPR assay. Type of data set: functional, cell-based.

For data set [11], the system named is Rattus norvegicus. Kind of data set: Increase in neuronal firing rate in Sprague-Dawley rat hippocampal CA1 region at 0.3 mg/kg, iv. Further details: dose 0.3 mg/kg. It is filed as functional, organism-based. In outline: as §2
Data set [12] is described as follows: Ratio of drug level in brain to blood in rat at 3 mg/kg, po. Type of data set: ADME, organism-based. Further details: dose 3 mg/kg, route oral.
In data set [13] the test system is Rattus norvegicus. Kind of data set: Increase in neuronal firing rate in Sprague-Dawley rat hippocampal CA1 region at 1 mg/kg, iv pretreated with 3 mg/kg, ip mAChR antagonist scopolamine for 10 mins. Type of data set: functional, organism-based.
For data set [14], the system named is Rattus norvegicus. Put plainly: Antidementia activity against scopolamine-induced amnesia in Wistar rat assessed as improvement in recall latency to transfer from bright to dark compartment administered orally 2 hrs before scopolamine challenge measured after 24 hrs post training by passive avoidance test. Type of data set: functional, organism-based. In outline: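 Rat passive avoidance task with scopolamine (0.8 mg/kg) given to induce amnesia. Test agent dosed orally at 1, 3 and 10 mg/kg. Groups compared with vehicle-treated controls and with scopolamine alone.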

Data set [15] deals with T8, Muscarinic acetylcholine receptor M4 (Homo sapiens) (UniProt P08173).
T8 sequence (whole entry): T1 sequence (P08173 whole entry)
Kind of data set: Intrinsic activity at human muscarinic M4 receptor expressed in CHO cells coexpressing Galpha16 subunit assessed as intracellular calcium mobilization after 10 to 15 mins by FLIPR assay. Type of data set: functional, cell-based.

The target in data set [16] is T6, Muscarinic acetylcholine receptor M3. Kind of data set: Intrinsic activity at human muscarinic M3 receptor expressed in CHO cells assessed as intracellular calcium mobilization after 10 to 15 mins by FLIPR assay. It is filed as functional, cell-based.
Target sequence in this assay (P20309 whole entry, looked up): as the sequence (P20309 whole entry) above
Data set [17] is described as follows: Blood clearance in rat at 1 mg/kg, iv. It is filed as ADME, organism-based. More on the design: dose 1 mg/kg, route intravenous.
Data set [18] is described as follows: Half life in rat at 1 mg/kg, iv. Type of data set: ADME, organism-based. Further details: dose 1 mg/kg, route intravenous. The conditions noted are these: in vivo.
The next data set has as its system Liver microsomes. Kind of data set: Intrinsic clearance in human liver microsomes. Type of data set: ADME, Microsome.
Data set [19] deals with T9, Muscarinic acetylcholine receptor M5 (Homo sapiens, UniProt P08912).
T9 sequence (P08912 whole entry): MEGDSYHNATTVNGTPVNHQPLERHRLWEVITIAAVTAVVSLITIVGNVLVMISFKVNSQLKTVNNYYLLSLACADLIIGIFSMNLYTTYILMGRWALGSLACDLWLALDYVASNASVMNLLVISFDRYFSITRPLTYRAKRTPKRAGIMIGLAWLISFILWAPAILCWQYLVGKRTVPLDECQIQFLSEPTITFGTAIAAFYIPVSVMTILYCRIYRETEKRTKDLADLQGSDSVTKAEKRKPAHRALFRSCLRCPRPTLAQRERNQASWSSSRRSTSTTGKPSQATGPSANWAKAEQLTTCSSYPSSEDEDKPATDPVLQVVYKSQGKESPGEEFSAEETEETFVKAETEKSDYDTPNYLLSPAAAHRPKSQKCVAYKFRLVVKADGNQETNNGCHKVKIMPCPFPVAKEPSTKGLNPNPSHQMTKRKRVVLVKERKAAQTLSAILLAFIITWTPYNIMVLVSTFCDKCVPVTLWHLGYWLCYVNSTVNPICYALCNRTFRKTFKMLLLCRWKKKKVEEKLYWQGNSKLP
Kind of data set: Agonist activity at human muscarinic M5 receptor expressed in CHO cells assessed as intracellular calcium mobilization after 10 to 15 mins by FLIPR assay. Type of data set: functional, cell-based.

A short description of data set [20]: Half life in rat at 3 mg/kg, po. Type of data set: ADME, organism-based. Further details: dose 3 mg/kg, route oral. The conditions noted are these: in vivo.

Voltage-gated inwardly rectifying potassium channel KCNH2, sequence (Q12809 whole entry): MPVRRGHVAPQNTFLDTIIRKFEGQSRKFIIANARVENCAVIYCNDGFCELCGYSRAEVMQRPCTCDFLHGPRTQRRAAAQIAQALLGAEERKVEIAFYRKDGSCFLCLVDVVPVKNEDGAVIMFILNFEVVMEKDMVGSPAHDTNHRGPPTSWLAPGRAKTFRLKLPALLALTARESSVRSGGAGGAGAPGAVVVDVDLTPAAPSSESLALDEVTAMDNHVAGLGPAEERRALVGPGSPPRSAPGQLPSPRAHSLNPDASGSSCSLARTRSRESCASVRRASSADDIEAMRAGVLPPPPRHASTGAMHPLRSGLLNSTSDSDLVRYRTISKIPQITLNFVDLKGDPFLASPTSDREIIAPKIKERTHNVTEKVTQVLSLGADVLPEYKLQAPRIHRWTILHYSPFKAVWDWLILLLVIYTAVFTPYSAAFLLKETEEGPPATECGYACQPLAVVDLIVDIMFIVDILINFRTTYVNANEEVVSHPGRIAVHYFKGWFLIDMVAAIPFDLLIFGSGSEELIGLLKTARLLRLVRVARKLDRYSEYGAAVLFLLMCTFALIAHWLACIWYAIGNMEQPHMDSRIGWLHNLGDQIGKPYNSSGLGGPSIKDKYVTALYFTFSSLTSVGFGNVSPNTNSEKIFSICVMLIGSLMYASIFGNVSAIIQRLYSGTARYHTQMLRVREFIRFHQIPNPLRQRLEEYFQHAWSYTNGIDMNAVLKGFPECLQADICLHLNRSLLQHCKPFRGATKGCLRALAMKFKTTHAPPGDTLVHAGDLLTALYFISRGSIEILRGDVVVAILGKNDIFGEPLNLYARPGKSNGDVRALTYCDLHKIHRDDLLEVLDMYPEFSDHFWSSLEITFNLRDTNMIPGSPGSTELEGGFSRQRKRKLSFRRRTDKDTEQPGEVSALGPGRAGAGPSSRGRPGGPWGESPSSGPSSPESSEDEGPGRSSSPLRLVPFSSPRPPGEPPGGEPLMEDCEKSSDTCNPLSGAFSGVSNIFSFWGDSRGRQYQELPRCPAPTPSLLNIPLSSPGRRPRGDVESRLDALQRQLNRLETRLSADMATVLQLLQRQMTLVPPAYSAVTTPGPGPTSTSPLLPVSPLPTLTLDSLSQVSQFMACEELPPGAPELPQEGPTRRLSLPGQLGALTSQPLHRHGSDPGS
5-hydroxytryptamine receptor 2A, sequence (P28223 whole entry): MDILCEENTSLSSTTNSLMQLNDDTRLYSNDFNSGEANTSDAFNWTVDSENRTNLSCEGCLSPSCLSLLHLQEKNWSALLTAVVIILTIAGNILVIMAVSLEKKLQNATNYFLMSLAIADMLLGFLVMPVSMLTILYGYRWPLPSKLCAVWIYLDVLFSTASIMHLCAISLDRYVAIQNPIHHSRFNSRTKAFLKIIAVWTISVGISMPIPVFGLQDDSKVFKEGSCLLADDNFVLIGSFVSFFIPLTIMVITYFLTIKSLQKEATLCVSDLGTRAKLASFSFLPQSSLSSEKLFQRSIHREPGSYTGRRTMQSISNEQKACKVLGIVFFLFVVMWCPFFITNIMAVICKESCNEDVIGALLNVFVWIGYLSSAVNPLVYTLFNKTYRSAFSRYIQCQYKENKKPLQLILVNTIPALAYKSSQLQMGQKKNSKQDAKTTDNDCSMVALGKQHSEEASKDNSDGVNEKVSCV
D(3) dopamine receptor, sequence (P35462 whole entry): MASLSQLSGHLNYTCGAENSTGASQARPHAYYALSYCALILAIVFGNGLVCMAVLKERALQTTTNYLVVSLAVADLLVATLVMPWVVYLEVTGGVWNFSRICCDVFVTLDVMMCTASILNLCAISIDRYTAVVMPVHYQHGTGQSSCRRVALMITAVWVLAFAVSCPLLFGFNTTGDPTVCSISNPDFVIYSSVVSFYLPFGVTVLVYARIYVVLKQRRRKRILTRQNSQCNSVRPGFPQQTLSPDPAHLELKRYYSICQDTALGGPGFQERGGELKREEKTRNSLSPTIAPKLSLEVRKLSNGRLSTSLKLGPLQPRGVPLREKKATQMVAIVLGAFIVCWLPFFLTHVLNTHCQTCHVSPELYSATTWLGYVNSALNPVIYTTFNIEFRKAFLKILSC

One may read the Ki as a dissociation constant, usually derived from enzyme kinetics or from competition with a known ligand. A high value points to weaker binding. A word on the EC50: it is the concentration that produces a half-maximal response. The term IC50 denotes the concentration at which inhibition is half-maximal. A lower IC50 goes with greater potency. `O=c1[nH]c2ccccc2n1C1CCN(CCCOc2ccc(F)cc2)CC1`: the figures for the Ki (at D(3) dopamine receptor; in data set [8]; at D(2) dopamine receptor) were 1.26 nM, 3.16 nM and 0.501 nM, respectively. Besides, the EC50 was more than 25100 nM in data set [1]; 50.1 nM in [4]; more than 25100 nM in data set [5]; 398 nM in data set [6]; more than 25100 nM in data set [7]. Also, the IC50 in [2] was 79.4 nM. In [3], the Intrinsic activity was found to be 86%.
As usually defined, the Kp is tissue or fluid exposure divided by exposure in the circulation. Regarding `Cc1cc2c(cc1F)[nH]c(=O)n2C1CCN(C2CCOCC2)CC1`, the “fold change (FC)” value in the data set on Rattus norvegicus [9] is on record as 3. Moreover, the EC50 in [1] was 501 nM. Moreover, the IC50 in data set [2] is 12600 nM. The Intrinsic activity in data set [10] was 71%; in data set [3] it was 94%; in data set [15], 71%; in data set [16], 58%. For the same compound, the outcome with Rattus norvegicus [11] and in the data set with Rattus norvegicus [13] was inactive. Further, in [12], the Kp came out at 0.6. In addition, the Activity entry in the data set on Rattus norvegicus [14] is “Dose-dependent effect”.
What is called clearance is a measure of how efficiently the substance is removed, as volume per time. Read a low clearance as a low capacity for elimination. The half-life is the time in which the quantity being followed falls by half. A lower half-life goes with fast loss. Consider `O=c1[nH]c2ccccc2n1C1CCN(C2CCOCC2)CC1`, for which the clearance in [17] amounted to 68 mL/min/kg. For the same compound, in [18], the half-life is 0.5 h. This compound also came in with a CLH with Liver microsomes of 0.5 mL/min/g. Also, the Intrinsic activity in data set [10] came out at 88%; in data set [3], 101%; in data set [15], 77%. The EC50 in data set [7] and in [19] was more than 10000 nM in each case.
`Cc1ccc2[nH]c(=O)n(C3CCN(C4CCOCC4)CC3)c2c1`: the concentration giving a half-maximal response (EC50) is 631 nM in [1], 631 nM in data set [5], 5.01 nM in data set [6] and 3980 nM in data set [7]. The IC50 in [2] was 25100 nM. The Intrinsic activity is 71% in data set [10], 92% in [3], 68% in data set [15] and 72% in data set [16]. The partition ratio (Kp) in [12] was determined as 0.6. In data set [20], the half-life is 2.6 h.
